Assay results from different studies.
Lines come from different studies, so protocols differ.
Sample: plasma

For `Cc1cc(S(=O)(=O)N[C@H]2CC[C@H](CN3CCN(c4ccc(C5CCC(=O)NC5=O)c(Cl)c4)CC3)CC2)ccc1Nc1ncc(C(F)(F)F)c(N2CCC[C@](C)(O)C2)n1` (stereo partly shown), the bioavailability was 25% (rat; oral; 10 mg/kg).
The bioavailability of `CC(C)C[C@H](NC(=O)NCc1cn(-c2ccccc2C(=O)OCn2cc(F)c(=O)[nH]c2=O)nn1)C(=O)NO` is reported as about 0.64% (male Sprague-Dawley rat; oral; 50 mg/kg).
`CCCCC(=O)Nc1ccc(-c2ccc3ncn(CCC)c(=O)c3c2)cn1` has a bioavailability of 21.1% (male rat; oral; 10 mg/kg).
The bioavailability of `Cc1cc(S(=O)(=O)NC2CC(N3CCN(CC4CCN(c5ccc6c(c5F)n(C)c(=O)n6C5CCC(=O)NC5=O)CC4)CC3)C2)ccc1Nc1ncc(C(F)(F)F)c(N2CCCC(C)(O)C2)n1` (stereo not shown) is reported as 1% (rat; oral; 10 mg/kg).
With `O=C1CCC(N2Cc3cc(C4CCN(Cc5ccccc5)CC4)ccc3C2=O)C(=O)N1` (stereo not shown) the bioavailability was 36.2% (male Sprague-Dawley rat; oral; 3 mg/kg).
With `Cc1cc(S(=O)(=O)N[C@H]2CC[C@H](CN3CCN(c4cccc(NC5CCC(=O)NC5=O)c4)CC3)CC2)ccc1Nc1ncc(C(F)(F)F)c(N2CCC[C@](C)(O)C2)n1` (stereo partly shown) the bioavailability was 13% (rat; oral; 10 mg/kg).
`COc1nc(-c2cccc(-c3ccccc3)c2C)ccc1CNCCNC(=O)CCCCCCCCCCC(=O)N1CCN(CCNC(=O)c2cc3c(=O)n4cccc(C)c4nc3n(CCc3cccs3)c2=N)CC1` has a bioavailability of 74.8% (male Sprague-Dawley rat; intraperitoneal; 4 mg/kg).
With `C[C@H]1Oc2cc(cnc2N)-c2c(nn(C)c2C#N)CN(C)C(=O)c2ccc(F)cc21` the bioavailability was 8.6% (Sprague-Dawley rat; oral).
`COc1cc(-c2cc(C(C)=O)n3ccccc23)c(OC)cc1Cn1ccnc1` has a bioavailability of 50.3% (male Sprague-Dawley rat; oral; 5 mg/kg).
`COc1ccc(N(Cc2csc(-c3ccccc3)n2)C(=O)CCCCCC(=O)NO)cc1` has a bioavailability of 10.3% (female Sprague-Dawley rat; oral).
